Assay results reported in publication PMC5715471 (ACS chemical neuroscience, 2017).
Where two headings read alike, the source gives them in different places.

Assays:
σ2R/Tmem97 = target: T1, σ2R/Tmem97 (Rattus norvegicus, UniProt Q5U3Y7); experiment: Sigma 2 receptor competition binding with [3H]-ditolylguanidine; settings: σ2R from rat PC12 cells
T1 sequence (Q5U3Y7 1-176): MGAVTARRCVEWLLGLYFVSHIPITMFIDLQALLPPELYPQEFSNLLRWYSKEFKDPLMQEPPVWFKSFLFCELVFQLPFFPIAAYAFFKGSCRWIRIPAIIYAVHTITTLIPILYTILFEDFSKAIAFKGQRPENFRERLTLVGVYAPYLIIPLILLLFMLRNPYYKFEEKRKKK

[1] = Blood brain barrier crossing; type: in vivo; settings: no data or reference given
[2] = tested on: mouse spared nerve injury (SNI) model; experiment: Mechanical sensitivity; type: in vivo; settings: for effect on SNI-induced mechanical hypersensitivity: single IT injection, 10 μg, vs vehicle; for time after IT injection at which efficacy was seen (onset) / time through which antipain effect persisted: IT 10 μg
Outline: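 Male C57Bl6/J mice with SNI (peroneal and tibial sciatic branches cut, sural spared), confirmed hypersensitive 2 weeks post-surgery and screened 21–60 days after SNI. Single intrathecal 10 μg in 5 μL saline (DMSO <5%, vehicle DMSO-matched). Blinded hindpaw von Frey, modified up–down, at set times. n = 4–11. Mean ± SEM; two-way ANOVA with Bonferroni. Repeat injections ≥14 days apart.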

[3] = tested on: SK-N-SH neuroblastoma cells; settings: cited from earlier work
[4] = tested on: mouse spared nerve injury (SNI) model; experiment: Mechanical sensitivity; type: in vivo; settings: IV 100 mg/kg
Outline: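 Male C57Bl6/J SNI mice, hindpaw mechanical hypersensitivity confirmed 2 weeks post-surgery. Tail-vein IV injection in 100 μL sterile saline (DMSO stock diluted; vehicle DMSO-matched): test compound 10 mg/kg, gabapentin 100 mg/kg, or vehicle, n = 6 each. Blinded von Frey testing (modified up–down) at set time points. Mean ± SEM; two-way ANOVA with Bonferroni post hoc.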

[5] = in vivo; cited from earlier work

**Q.** What does the source list for `FC(F)(F)c1ccc(-c2ccc3c(c2)C2CC3CCCN2C2CCCC2)cc1` (racemic) [DKR-1051, (±)-2-Cyclopentyl-9-(4-(trifluoromethyl)phenyl)-1,2,3,4,5,6-hexa-hydro-1,6-methanobenzo[c]azocine]?
**A.** affinity at σ2R/Tmem97 (in words) (σ2R/Tmem97): high affinity; blood brain barrier crossing [1]: cross the blood brain barrier; time of peak relief of mechanical hypersensitivity after dosing ([2]; IT): 48 h; effect on SNI-induced mechanical hypersensitivity [2]: significant antimechanical hypersensitivity effects at either 24 or 48 h; effect on intracellular Ca2+ ([3]; SK-N-SH neuroblastoma cells): induces a rapid Ca^2+ transient

**Q.** For `c1ccc(CCN2CCC3CC2c2ccccc23)cc1` (racemic) [JSS-1027, (±)-2-Phenethyl-2,3,4,5-tetrahydro-1H-1,5-methanobenzo[c]-azepine], which “affinity at σ2R/Tmem97 (in words)” value (σ2R/Tmem97) is on record?
**A.** low nM range

**Q.** And the “time after IT injection at which efficacy was seen (onset)” value (“time after IT injection” below) [2]?
**A.** 48 h

**Q.** What about the “time through which antipain effect persisted” value [2] of the same compound?
**A.** 120 h

**Q.** And the “effect on SNI-induced mechanical hypersensitivity” value [2]?
**A.** significantly different from vehicle

**Q.** With `CN1CCC2CC1c1cc(N3CCOCC3)ccc12` (racemic) [JWG-1014, (±)-2-Methyl-2,3,4,5-tetrahydro-1H-1,5-methanobenzo[c]-azepin-8-yl)morpholine] as the compound, how does the “time after IT injection” value [2] read?
**A.** 48 h

**Q.** What about the “time through which antipain effect persisted” value [2] of the same compound?
**A.** 120 h

**Q.** What about the “effect on SNI-induced mechanical hypersensitivity” value [2] of the same compound?
**A.** significantly different from vehicle

**Q.** For `Clc1ccc2c(c1)C1CC2CCCN1CC1CCCCC1` (racemic) [MFG-1046, (±)-9-Chloro-2-(cyclohexylmethyl)-1,2,3,4,5,6-hexahydro-1,6-methanobenzo[c]azocine], which “affinity at σ2R/Tmem97 (in words)” value (σ2R/Tmem97) is on record?
**A.** low nM range

**Q.** What about the “time after IT injection” value [2] of the same compound?
**A.** 24 h

**Q.** And the “time through which antipain effect persisted” value [2]?
**A.** 72 h

**Q.** What about the “effect on SNI-induced mechanical hypersensitivity” value [2] of the same compound?
**A.** significantly different from vehicle

**Q.** What does the source list for `NCC1(CC(=O)O)CCCCC1` [Gabapentin, reference compound]?
**A.** effect on SNI-induced mechanical hypersensitivity ([4]; 1 and 3 h after injection): completely reversed mechanical hypersensitivity; mechanical hypersensitivity state ([4]; 24 h after injection): fully mechanically hypersensitive again

**Q.** For `CN1CCN(c2ccc3c(c2)[C@H]2C[C@@H]3CCN2C(=O)OCc2ccccc2)CC1` [SAS-0132], which “effect of co-administration on antinociceptive action of UKH-1114” value ([2]; SAS-0132 10 μg IT given at the same time as UKH-1114 10 μg) is on record?
**A.** completely blocked the effect seen with UKH-1114 given alone

**Q.** What about the “blood brain barrier crossing” value [5] of the same compound?
**A.** cross the blood brain barrier

**Q.** What about the “effect of pretreatment on DKR-1051-induced Ca2+ transient” value ([3]; SK-N-SH neuroblastoma cells pretreated with SAS-0132) of the same compound?
**A.** attenuated

**Q.** For `Fc1ccc(-n2cc(CCCCN3CCC4(CC3)OCc3ccccc34)c3ccccc32)cc1` [Siramesine, reference compound], which “effect on SNI-induced mechanical hypersensitivity” value [2] is on record?
**A.** small inhibitory effect on mechanical hypersensitivity that was significant at 24 and 48 h
